Results on 15 compounds are retold here after ChEMBL document CHEMBL5230128, “An electrophilic warhead library for mapping the reactivity and accessibility of tractable cysteines in protein kinases” (Eur J Med Chem, 2020).

What is called inhibition is the change of the read-out against control, counted positive when it falls. What is called half-life is the time in which the quantity being followed falls by half.

The source made the active and inactive calls. The rule behind the calls is not given here.

Data set [1] can be described thus: Aqueous stability of the compound assessed as compound degradation by measuring kinetic constant measured after 72 hrs by LC-MS analysis. In kind it is physicochemical. The note with it: buffer.
Data set [2] has as its target Maternal embryonic leucine zipper kinase (Homo sapiens, UniProt Q14680). Kind of data set: Inhibition of MELK (unknown origin) at 100 uM preincubated for 1 hr followed by substrate addition and measured after 1 hr by Z-lyte assay relative to control. The note with it: time 2.0 hrs. A digest of the protocol: (§1)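 Z'-LYTE FRET assay with single-concentration fragment tested in duplicate. Kinase and fragment are preincubated 1 h, then fluorophore-labelled peptide substrate is added for a further 1 h. A development protease then cleaves unphosphorylated peptide. Read-out is the 445 nm (coumarin)/520 nm (fluorescein) emission ratio.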

Data set [3] addresses T1, Tyrosine-protein kinase JAK3 (Homo sapiens) (UniProt P52333).
T1 sequence (whole entry): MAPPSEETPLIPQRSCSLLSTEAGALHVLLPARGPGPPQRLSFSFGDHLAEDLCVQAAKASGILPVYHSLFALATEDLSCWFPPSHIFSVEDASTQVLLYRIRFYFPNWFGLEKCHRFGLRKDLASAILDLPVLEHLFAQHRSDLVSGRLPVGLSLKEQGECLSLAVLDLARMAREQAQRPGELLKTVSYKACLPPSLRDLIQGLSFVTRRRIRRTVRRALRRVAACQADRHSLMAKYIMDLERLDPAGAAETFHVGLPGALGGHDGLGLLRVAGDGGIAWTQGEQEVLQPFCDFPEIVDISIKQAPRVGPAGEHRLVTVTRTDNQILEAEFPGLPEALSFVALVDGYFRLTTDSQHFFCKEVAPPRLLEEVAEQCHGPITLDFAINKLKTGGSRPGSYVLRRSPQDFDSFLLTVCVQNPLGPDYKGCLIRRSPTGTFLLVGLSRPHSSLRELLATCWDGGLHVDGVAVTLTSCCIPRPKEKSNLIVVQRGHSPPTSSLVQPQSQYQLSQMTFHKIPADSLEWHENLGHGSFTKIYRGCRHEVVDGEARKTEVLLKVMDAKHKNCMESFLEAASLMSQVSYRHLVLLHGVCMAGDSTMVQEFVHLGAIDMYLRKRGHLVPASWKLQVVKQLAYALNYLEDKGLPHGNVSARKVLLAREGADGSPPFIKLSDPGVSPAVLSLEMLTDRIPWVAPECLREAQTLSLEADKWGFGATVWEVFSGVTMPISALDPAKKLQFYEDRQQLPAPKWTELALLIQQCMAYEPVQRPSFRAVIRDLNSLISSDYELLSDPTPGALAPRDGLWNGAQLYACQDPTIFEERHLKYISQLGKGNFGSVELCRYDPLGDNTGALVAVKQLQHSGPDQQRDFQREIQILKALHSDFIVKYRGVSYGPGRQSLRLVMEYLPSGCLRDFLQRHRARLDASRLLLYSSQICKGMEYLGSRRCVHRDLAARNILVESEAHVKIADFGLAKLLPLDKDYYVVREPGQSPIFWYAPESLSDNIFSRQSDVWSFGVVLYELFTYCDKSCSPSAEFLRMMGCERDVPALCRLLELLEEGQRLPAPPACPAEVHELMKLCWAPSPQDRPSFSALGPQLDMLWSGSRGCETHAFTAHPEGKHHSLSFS
Kind of data set: Inhibition of JAK3 (unknown origin) incubated for 120 mins by LC-MS/MS analysis.

In data set [4] the target is Ribosomal protein S6 kinase alpha-3 (Homo sapiens, UniProt P51812). The data set can be described thus: Inhibition of RSK2 (unknown origin) at 100 uM preincubated for 1 hr followed by substrate addition and measured after 1 hr by Z-lyte assay relative to control. The note with it: time 2.0 hrs. A digest of the protocol:
as §1

For data set [5], the target named is Tyrosine-protein kinase BTK (Homo sapiens) (UniProt Q06187). The data set can be described thus: Inhibition of BTK (unknown origin) at 100 uM preincubated for 1 hr followed by substrate addition and measured after 1 hr by Z-lyte assay relative to control. The conditions noted are these: time 2.0 hrs. A digest of the protocol:
as §1

In data set [6] the target is T1, Tyrosine-protein kinase JAK3 (Homo sapiens). Kind of data set: Inhibition of JAK3 (unknown origin) at 100 uM preincubated for 1 hr followed by substrate addition and measured after 1 hr by Z-lyte assay relative to control. The conditions noted are these: time 2.0 hrs. A digest of the protocol: as §1
Data set [7] can be described thus: Thiol reactivity of compound assessed as half life by LC-MS analysis. Type of data set: physicochemical.
Data set [8] has as its target Dual specificity mitogen-activated protein kinase kinase 6 (Homo sapiens) (UniProt P52564). The data set can be described thus: Inhibition of MAP2K6 (unknown origin) at 100 uM preincubated for 1 hr followed by substrate addition and measured after 1 hr by Z-lyte assay relative to control. The note with it: time 2.0 hrs.
The nature of data set [9]: Aqueous stability of the compound assessed as compound degradation by measuring half life measured after 72 hrs by LC-MS analysis. The conditions noted are these: aqueous solution. In kind it is physicochemical.
Data set [10] can be described thus: Thiol reactivity of compound assessed as kinetic rate constant by LC-MS analysis. In kind it is physicochemical.
The target of data set [11] is Mitogen-activated protein kinase 1 (Homo sapiens) (UniProt P28482). The data set can be described thus: Inhibition of ERK2 (unknown origin) at 100 uM preincubated for 1 hr followed by substrate addition and measured after 1 hr by Z-lyte assay relative to control. The note with it: time 2.0 hrs. A digest of the protocol: as §1
Chain of Mitogen-activated protein kinase 1 (Homo sapiens) (P28482 whole entry): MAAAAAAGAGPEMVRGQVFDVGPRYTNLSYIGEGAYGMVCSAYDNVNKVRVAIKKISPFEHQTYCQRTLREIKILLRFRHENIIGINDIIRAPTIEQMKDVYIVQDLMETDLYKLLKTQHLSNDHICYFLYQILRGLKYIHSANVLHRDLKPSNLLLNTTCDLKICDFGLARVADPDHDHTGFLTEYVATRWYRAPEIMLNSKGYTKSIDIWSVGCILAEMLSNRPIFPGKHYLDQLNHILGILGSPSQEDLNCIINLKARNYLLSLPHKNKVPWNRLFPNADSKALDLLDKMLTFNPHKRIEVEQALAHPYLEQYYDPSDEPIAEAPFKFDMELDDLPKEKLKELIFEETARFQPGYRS

Chain of Maternal embryonic leucine zipper kinase (Q14680 whole entry, looked up, the tested form may be a part): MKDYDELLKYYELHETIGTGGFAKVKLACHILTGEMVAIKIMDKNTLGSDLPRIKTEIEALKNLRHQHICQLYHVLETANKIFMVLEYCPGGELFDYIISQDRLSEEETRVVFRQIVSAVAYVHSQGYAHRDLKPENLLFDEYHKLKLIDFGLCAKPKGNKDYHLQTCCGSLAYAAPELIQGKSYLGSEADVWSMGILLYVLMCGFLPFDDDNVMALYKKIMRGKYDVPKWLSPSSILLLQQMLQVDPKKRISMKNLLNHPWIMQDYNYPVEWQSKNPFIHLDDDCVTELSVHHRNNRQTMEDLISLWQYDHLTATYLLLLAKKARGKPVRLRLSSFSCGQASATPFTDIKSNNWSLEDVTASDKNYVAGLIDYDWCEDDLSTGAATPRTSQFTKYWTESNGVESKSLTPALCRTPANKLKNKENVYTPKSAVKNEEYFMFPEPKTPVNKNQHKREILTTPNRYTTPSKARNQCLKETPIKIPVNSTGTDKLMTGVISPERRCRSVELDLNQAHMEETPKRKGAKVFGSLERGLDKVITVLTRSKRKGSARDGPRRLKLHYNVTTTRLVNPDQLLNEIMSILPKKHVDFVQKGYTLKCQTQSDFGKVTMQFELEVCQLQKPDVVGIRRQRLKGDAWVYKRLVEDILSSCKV
Chain of Ribosomal protein S6 kinase alpha-3 (P51812 whole entry): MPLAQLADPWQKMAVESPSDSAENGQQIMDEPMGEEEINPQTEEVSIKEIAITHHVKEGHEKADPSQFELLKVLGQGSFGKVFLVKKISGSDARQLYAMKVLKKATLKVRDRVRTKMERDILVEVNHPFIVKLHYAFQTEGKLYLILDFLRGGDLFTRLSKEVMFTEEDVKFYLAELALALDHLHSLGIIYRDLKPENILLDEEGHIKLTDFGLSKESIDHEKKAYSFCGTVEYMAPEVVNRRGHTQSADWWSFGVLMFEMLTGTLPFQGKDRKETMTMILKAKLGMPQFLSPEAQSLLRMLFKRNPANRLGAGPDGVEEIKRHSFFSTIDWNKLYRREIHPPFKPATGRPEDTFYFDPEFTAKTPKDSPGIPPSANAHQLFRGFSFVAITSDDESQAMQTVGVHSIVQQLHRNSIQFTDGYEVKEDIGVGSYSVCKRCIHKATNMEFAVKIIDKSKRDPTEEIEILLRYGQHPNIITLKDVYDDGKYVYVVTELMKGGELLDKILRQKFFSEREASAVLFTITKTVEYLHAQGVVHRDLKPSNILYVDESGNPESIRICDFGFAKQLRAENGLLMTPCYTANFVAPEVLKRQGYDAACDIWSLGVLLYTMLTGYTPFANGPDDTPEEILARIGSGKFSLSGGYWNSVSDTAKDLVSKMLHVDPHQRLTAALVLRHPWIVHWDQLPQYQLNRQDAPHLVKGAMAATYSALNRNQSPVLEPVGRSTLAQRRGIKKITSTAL
Chain of Tyrosine-protein kinase BTK (Homo sapiens) (Q06187 whole entry): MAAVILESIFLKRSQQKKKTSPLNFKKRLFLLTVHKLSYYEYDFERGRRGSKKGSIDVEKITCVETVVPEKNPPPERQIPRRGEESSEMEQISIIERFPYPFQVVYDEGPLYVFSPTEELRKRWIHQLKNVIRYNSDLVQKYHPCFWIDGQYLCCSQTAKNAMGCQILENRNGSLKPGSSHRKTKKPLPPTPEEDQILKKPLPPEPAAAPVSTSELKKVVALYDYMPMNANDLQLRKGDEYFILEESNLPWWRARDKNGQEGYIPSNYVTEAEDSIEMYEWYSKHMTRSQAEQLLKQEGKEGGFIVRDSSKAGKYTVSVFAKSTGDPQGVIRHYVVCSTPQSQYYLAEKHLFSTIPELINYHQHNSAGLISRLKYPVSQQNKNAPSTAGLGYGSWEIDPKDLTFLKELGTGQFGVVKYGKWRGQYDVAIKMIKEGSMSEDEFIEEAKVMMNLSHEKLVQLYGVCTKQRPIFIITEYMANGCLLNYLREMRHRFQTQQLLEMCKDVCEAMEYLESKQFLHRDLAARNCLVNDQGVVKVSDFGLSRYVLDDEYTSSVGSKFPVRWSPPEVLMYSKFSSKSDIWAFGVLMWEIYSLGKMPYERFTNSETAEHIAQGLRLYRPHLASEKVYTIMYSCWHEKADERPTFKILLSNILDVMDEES

Consider `O=C1C=CC(=O)N1Cc1cc(C(F)(F)F)cc(C(F)(F)F)c1`, for which the K in data set [1] is 1.525 h⁻¹; in data set [10], > 13.863 h⁻¹. In addition, the inhibition in data set [2] was found to be 101%; in data set [4], 100%; in data set [5] it was 100%; in data set [6], 97%; in [8], 96%; in [11] it was 99%. Also, the inhibition entry in [3] was “Active”. For the same compound, the half-life in data set [7] was < 0.05 h; in data set [9], 0.5 h.
Turning to `C#Cc1cc(C(F)(F)F)cc(C(F)(F)F)c1`, the inhibition in data set [2] worked out at 24%; in data set [4] it was 36%; in data set [5], 24%; in [6], 7%; in data set [8], 11%; in [11], 4%. Besides, in [3], the inhibition entry was “Active”. Besides, in data set [10], the K stood at 0.007 h⁻¹.
Take `N#Cc1cc(C(F)(F)F)cc(C(F)(F)F)c1`: the inhibition in [2] is 15%; in data set [4], 3%; in data set [5], 18%; in data set [6], 21%; in data set [8], 11%; in [11], 4%. Moreover, the inhibition entry in [3] was “Active”. For the same compound, the K in data set [10] turned out to be 0.001 h⁻¹.
Take `NC(=O)/C=C/c1cc(C(F)(F)F)cc(C(F)(F)F)c1`: the K was 0.013 h⁻¹ in [1] and 0.002 h⁻¹ in data set [10]. Moreover, the inhibition was 52% in [2]; 51% in data set [4]; 21% in data set [5]; 20% in [6]; 10% in [8]; 6% in data set [11]. The inhibition result in data set [3] was “Active”. The half-life in data set [7] was > 72 h; in data set [9], 53.3 h.
Consider `CC(C)(C)OC(=O)N/N=C\c1cc(C(F)(F)F)cc(C(F)(F)F)c1`, for which the values for the K in data set [1] and in data set [10] were 0.091 h⁻¹ and 0.003 h⁻¹, respectively. In addition, the inhibition in [2] was 48%; in [4], 46%; in data set [5] it was 14%; in data set [6] it was 37%; in data set [8] it was 21%; in [11], 6%. Further, the inhibition entry in data set [3] is “Active”. In addition, the half-life was > 72 h in data set [7] and 7.6 h in data set [9].
Regarding `FC(F)(F)c1cc(C2CO2)cc(C(F)(F)F)c1` (stereo not drawn), the inhibition in data set [2] worked out at 11%; in data set [4], 56%; in [5] it was 60%; in data set [6], 40%; in data set [8], 26%; in [11] it was 9%. In addition, the inhibition result in data set [3] is “Active”.
Consider `C#CC(=O)Oc1cc(C(F)(F)F)cc(C(F)(F)F)c1`, for which the K in data set [1] came to 0.026 h⁻¹; in [10], 0.022 h⁻¹. The inhibition in data set [2] came out at 33%; in data set [4] it was 34%; in data set [5], 25%; in data set [6], 37%; in data set [8] it was 47%; in data set [11], 23%. Also, the inhibition result in [3] is “Active”. Also, the half-life is 31.6 h in data set [7] and 26.7 h in data set [9].
In the case of `CCOC(=O)/C=C/c1cc(C(F)(F)F)cc(C(F)(F)F)c1`, the values for the K in data set [1] and in [10] were 0.289 h⁻¹ and 0.005 h⁻¹, respectively. The inhibition worked out at 63% in data set [2]; 52% in data set [4]; 16% in data set [5]; 36% in data set [6]; 7% in data set [8]; 8% in data set [11]. Further, the inhibition entry in data set [3] is “Active”. The half-life in data set [7] was > 72 h; in [9] it was 2.4 h.
As to `O=C1C=CC(=O)N1c1cc(C(F)(F)F)cc(C(F)(F)F)c1`, the inhibition in data set [2] came out at 102%; in data set [4], 102%; in data set [5], 101%; in data set [6], 101%; in data set [8], 99%; in data set [11], 102%. Also, the inhibition entry in data set [3] was “Active”.
As for `COC(=O)C#Cc1cc(C(F)(F)F)cc(C(F)(F)F)c1`, the K in data set [1] is 0.128 h⁻¹; in data set [10], 2.249 h⁻¹. In addition, the inhibition in [2] is 38%; in data set [4], 55%; in [5], 41%; in data set [6], 34%; in data set [8], 44%; in data set [11], 22%. Moreover, the inhibition result in data set [3] was “Active”. For the same compound, the values for the half-life in data set [7] and in data set [9] were 0.3 h and 5.4 h, respectively.
Turning to `FC(F)(F)c1cc(CN=C=S)cc(C(F)(F)F)c1`, the K in data set [1] was 0.265 h⁻¹; in [10] it was > 13.863 h⁻¹. In addition, the inhibition in [2] came to 100%; in data set [4], 99%; in data set [5], 99%; in [6], 98%; in data set [8], 98%; in data set [11], 84%. Further, the inhibition result in [3] is “Active”. Moreover, the half-life in [7] was < 0.05 h; in data set [9] it was 2.6 h.
In the case of `CC(Cl)C(=O)Nc1cc(C(F)(F)F)cc(C(F)(F)F)c1` (stereo not drawn), the K came to 0.277 h⁻¹ in [1] and 0.002 h⁻¹ in data set [10]. Further, the inhibition in data set [2] was found to be 37%; in [4] it was 47%; in data set [5], 39%; in [6] it was 15%; in [8] it was 21%; in data set [11], 9%. In addition, the inhibition entry in data set [3] was “Active”. Besides, the half-life in data set [7] is > 72 h; in [9], 2.5 h.
Regarding `O=Cc1cc(C(F)(F)F)cc(C(F)(F)F)c1`, the K in [1] and in data set [10] was 0.001 h⁻¹ in each case. The inhibition was 11% in data set [2]; 6% in data set [4]; 5% in data set [5]; -1% in data set [6]; 20% in [8]; 4% in data set [11]. The inhibition entry in data set [3] was “Active”. Also, the half-life in data set [7] and in data set [9] was > 72 h throughout.
With `C=CC(=O)Oc1cc(C(F)(F)F)cc(C(F)(F)F)c1`, the K in data set [1] is 1.525 h⁻¹; in data set [10] it was > 13.863 h⁻¹. Besides, the inhibition in data set [2] was found to be 39%; in data set [4], 25%; in [5], 32%; in data set [6], 70%; in data set [8] it was 37%; in [11] it was 56%. In addition, in data set [3], the inhibition result was “Active”. The results for the half-life in data set [7] and in data set [9] were < 0.05 h and 0.5 h, respectively.
Take `C=Cc1cc(C(F)(F)F)cc(C(F)(F)F)c1`: the inhibition was 44% in data set [2]; 61% in data set [4]; 38% in data set [5]; -4% in data set [6]; 24% in [8]; 8% in [11]. The inhibition result in data set [3] is “Active”. The K in data set [10] came out at 0.004 h⁻¹.
